Active and inactive are the calls of the source. The rule behind the calls is not given here.
How the values were obtained:
[1] = molecular target: T1, 5-hydroxytryptamine receptor 4 (Homo sapiens, UniProt Q13639); test: Displacement of [3H]GR-113808 from human 5HT4 isoform E receptor expressed in rat C6 cells at 10 nM by liquid scintillation counting; type: cell-based
[2] = molecular target: T1, 5-hydroxytryptamine receptor 4; test: Agonist activity at human 5HT4 isoform E receptor expressed in rat C6 cells assessed as cAMP accumulation at 10 nM by radio-immunoassay relative to 5HT; type: functional, cell-based
In short: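 C6 glial cells stably transfected with h5-HT4(e)R, grown to confluence, serum-free 4 h, then preincubated 15 min in serum-free medium with 5 mM theophylline and 10 µM pargyline. […] Stopped with ice-cold perchloric acid; cAMP by radioimmunoassay; response normalized to 5-HT maximum.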

[3] = molecular target: T1, 5-hydroxytryptamine receptor 4; test: Displacement of [3H]GR-113808 from human 5HT4 isoform E receptor expressed in rat C6 cells by liquid scintillation counting; type: cell-based
[4] = molecular target: T1, 5-hydroxytryptamine receptor 4; test: Agonist activity at human 5HT4 isoform E receptor expressed in rat C6 cells assessed as cAMP accumulation by radio-immunoassay relative to 5HT; type: functional, cell-based
In short: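 C6 glial cells stably transfected with h5-HT4(e)R, grown to confluence, serum-free 4 h, then preincubated 15 min in serum-free medium with 5 mM theophylline and 10 µM pargyline.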

Mus musculus [5] = test: Increase in sAPPalpha levels in C57BL/6J mouse brain hippocampus at 5 mg/kg, sc after 90 mins by Western blot; type: functional, organism-based; design: dose 5 mg/kg
In short: (§1)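 Male C57BL/6j mice, 8 weeks, 23–27 g, 7–9 per group, single subcutaneous dose 5 mg/kg in 0.9% NaCl (saline controls 5 mL/kg). Killed 90 min later. Hippocampus and cortex sonicated in Tris/NaCl with protease inhibitors, spun 100000g 45 min. sAPPα immunoblot, normalized to β-actin densitometry, expressed as % of saline controls. One-way ANOVA with PLSD.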

Mus musculus [6] = test: Increase in sAPPalpha levels in C57BL/6J mouse brain cortex at 5 mg/kg, sc after 90 mins by Western blot; type: functional, organism-based; design: dose 5 mg/kg; in short: as §1
[7] = Inhibition of amyloid beta (25-35) polymerization assessed as inhibition of fibril formation by UV-visible measurement
In short: (§2)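 Aβ25-35 (100 µM final) with agonist (10 µM final, added in MeOH) in 10 mM phosphate buffer pH 7.2, prepared at 4 °C. UV-visible spectra 190–600 nm at 15 °C read after 6 h; agonist-alone spectra subtracted, Aβ-alone control run in parallel. At least three independent measurements. IC50 obtained by least-squares sigmoidal fit, for agonists at least as active as curcumin.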

[8] = Inhibition of amyloid beta (25-35) polymerization assessed as inhibition of fibril formation at 10 uM by UV-visible measurement; in short: as §2

T1 sequence (Q13639 whole entry, canonical isoform): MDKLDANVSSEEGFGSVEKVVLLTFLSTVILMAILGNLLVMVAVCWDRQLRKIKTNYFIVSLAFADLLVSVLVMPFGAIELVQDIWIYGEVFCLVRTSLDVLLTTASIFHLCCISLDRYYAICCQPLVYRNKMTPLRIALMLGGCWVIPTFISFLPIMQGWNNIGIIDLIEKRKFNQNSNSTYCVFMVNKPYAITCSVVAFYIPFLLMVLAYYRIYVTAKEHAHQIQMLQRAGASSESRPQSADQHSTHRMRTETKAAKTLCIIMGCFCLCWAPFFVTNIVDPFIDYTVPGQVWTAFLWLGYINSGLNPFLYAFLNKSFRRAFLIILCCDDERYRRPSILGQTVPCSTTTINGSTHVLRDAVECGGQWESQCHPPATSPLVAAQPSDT

SMILES	Activity [1]	Emax [2]	further results
COc1cc(N)c(Cl)cc1C(=O)OCCN1CCC(CNC(=O)CCC2CCCCC2)CC1	10%	> 50%	
COc1cc(N)c(Cl)cc1C(=O)OCCN1CCC(CNC(=O)CCCCc2ccccc2)CC1	10%	10%	
COc1cc(N)c(Cl)cc1C(=O)OCCN1CCC(NC(=O)c2ccccc2F)CC1	10%	10%	
COc1cc(N)c(Cl)cc1C(=O)OCCN1CCC(NC(=O)CCCNCCCc2ccc(CCCNCCCC(=O)NC3CCN(CCOC(=O)c4cc(Cl)c(N)cc4OC)CC3)cc2)CC1	10%	> 50%	Ki [3]: 14 nM; EC50 [4]: 9 nM; Activity (Mus musculus [5]): Active; Activity (Mus musculus [6]): Active; IC50 [7]: 9000 nM; inhibition [8]: 49%
COc1cc(N)c(Cl)cc1C(=O)OCCN1CCC(NC(=O)CCCNCCCc2ccccc2)CC1		50%	Ki [3]: 12 nM
COc1cc(N)c(Cl)cc1C(=O)OCCN1CCC(NC(=O)CCCc2ccccc2)CC1	20%	20%	
CCCC(=O)NC1CCN(CCOC(=O)c2cc(Cl)c(N)cc2OC)CC1	0%		
COc1cc(N)c(Cl)cc1C(=O)OCCN1CCC(NC(=O)c2ccc(C)nc2O)CC1	< 10%		
COc1cc(N)c(Cl)cc1C(=O)OCCN1CCC(CNC(=O)CCCc2ccccc2)CC1	20%	0%	
COc1cc(N)c(Cl)cc1C(=O)OCCN1CCC(NC(=O)Cc2ccc([N+](=O)[O-])cc2)CC1	20%	20%	
COc1cc(N)c(Cl)cc1C(=O)OCCN1CCC(NC(=O)Cc2ccccc2Cl)CC1	10%	> 50%	Ki [3]: 5 nM; EC50 [4]: 18 nM
COc1cc(N)c(Cl)cc1C(=O)OCCN1CCC(NC(=O)c2ccsc2)CC1	10%	20%	
COc1cc(N)c(Cl)cc1C(=O)OCCN1CCC(CNC(=O)Cc2ccc([N+](=O)[O-])cc2)CC1	40%	> 50%	
COc1cc(/C=C/C(=O)CC(=O)/C=C/c2ccc(O)c(OC)c2)ccc1O [CURCUMIN]			IC50 [7]: 10000 nM; inhibition [8]: 45%
COc1cc(N)c(Cl)cc1C(=O)OCCN1CCC(NC(=O)c2ccc([N+](=O)[O-])o2)CC1	< 10%		
COc1cc(N)c(Cl)cc1C(=O)OCCN1CCC(CNC(=O)CCCNS(=O)(=O)c2ccc(C)cc2)CC1	> 50%	> 70%	Ki [3]: 2 nM; EC50 [4]: 68 nM
COc1cc(N)c(Cl)cc1C(=O)OCCN1CCC(NC(=O)Cc2ccc(Br)cc2)CC1	10%	10%	
COc1cc(N)c(Cl)cc1C(=O)OCCN1CCCCC1	40%	45%	
COc1cc(N)c(Cl)cc1C(=O)OCCN1CCC(NC(=O)CCc2cccs2)CC1	10%	10%	
COc1cc(N)c(Cl)cc1C(=O)OCCN1CCC(NC(=O)CCc2ccccc2)CC1	20%	< 10%	
COc1cc(N)c(Cl)cc1C(=O)OCCN1CCC(CNC(=O)CC2CCCCC2)CC1	20%	< -10%	
COc1cc(N)c(Cl)cc1C(=O)OCCN1CCC(NC(=O)CCCNS(=O)(=O)c2ccc(C)cc2)CC1	10%	10%	
COc1cc(N)c(Cl)cc1C(=O)OCCN1CCC(NC(=O)CC(C)C)CC1	< 10%	10%	
COc1cc(N)c(Cl)cc1C(=O)OCCN1CCC(NC(=O)CC2CCCCC2)CC1	< 10%		
COc1cc(N)c(Cl)cc1C(=O)OCCN1CCC(NC(=O)CSc2ccccc2)CC1	20%	< 10%	
COc1cc(N)c(Cl)cc1C(=O)OCCN1CCC(CNC(=O)CCCNS(=O)(=O)c2ccc(-c3ccccc3)cc2)CC1	10%	< 10%	
COc1cc(N)c(Cl)cc1C(=O)OCCN1CCC(NC(=O)CCC2CCCCC2)CC1	0%		
COc1cc(N)c(Cl)cc1C(=O)OCCN1CCC(NC(=O)CCCCc2ccccc2)CC1	< 10%		
COc1cc(N)c(Cl)cc1C(=O)OCCN1CCC(NC(=O)c2cccs2)CC1	20%	< 10%	

Further lines, with some results ahead:

Activity [1]	Emax [2]	SMILES	further results
20%	< 10%	COc1cc(N)c(Cl)cc1C(=O)OCCN1CCC(CNC(=O)c2cccs2)CC1	
10%	10%	COc1cc(N)c(Cl)cc1C(=O)OCCN1CCC(CNC(=O)c2ccc(C)nc2O)CC1	
20%	40%	COc1cc(N)c(Cl)cc1C(=O)OCCN1CCC(CNC(=O)CC(C)C)CC1	
20%		COc1ccc(OC)c(/C=C/C(=O)NCC2CCN(CCOC(=O)c3cc(Cl)c(N)cc3OC)CC2)c1	
20%	10%	COc1cc(N)c(Cl)cc1C(=O)OCCN1CCC(CNC(=O)C(C)C)CC1	
40%	10%	COc1ccc(OC)c(CC(=O)NCC2CCN(CCOC(=O)c3cc(Cl)c(N)cc3OC)CC2)c1	
30%	< 10%	COc1cc(N)c(Cl)cc1C(=O)OCCN1CCC(CNC(=O)CSc2ccccc2)CC1	
10%	10%	COc1cc(N)c(Cl)cc1C(=O)OCCN1CCC(CNC(=O)CC(C)(C)C)CC1	
10%	0%	COc1cc(N)c(Cl)cc1C(=O)OCCN1CCC(CNC(=O)c2ccsc2)CC1	
> 50%	20%	COc1cc(N)c(Cl)cc1C(=O)OCCN1CCC(CNC(=O)Cc2ccccc2Cl)CC1	
20%	0%	COc1cc(N)c(Cl)cc1C(=O)OCCN1CCC(CNC(=O)c2ccccc2F)CC1	
40%	0%	COc1cc(N)c(Cl)cc1C(=O)OCCN1CCC(CNC(=O)Cc2ccc(Br)cc2)CC1	
30%	30%	COc1cc(N)c(Cl)cc1C(=O)OCCN1CCC(CNC(=O)CCc2cccs2)CC1	
20%	< 10%	CCCC(=O)NCC1CCN(CCOC(=O)c2cc(Cl)c(N)cc2OC)CC1	
20%	20%	COc1cc(N)c(Cl)cc1C(=O)OCCN1CCC(CNC(=O)CCc2ccccc2)CC1	

— ChEMBL document CHEMBL1153823, “Design, synthesis, and biological evaluation of new 5-HT4 receptor agonists: application as amyloid cascade modulators and potential therapeutic utility in Alzheimer's disease” (J Med Chem, 2009)
